Laboratory results from ChEMBL document CHEMBL1177671, “Synthesis and cytotoxic activity of a new potential DNA bisintercalator: 1,4-Bis{3-[N-(4-chlorobenzo[g]phthalazin-1-yl)aminopropyl]}piperazine” (Bioorg Med Chem, 2010).

Columns and labels:
HT-29 = assay: Cytotoxicity against human HT-29 cells after 72 hrs by XTT assay; type: functional, cell-based; settings: HT-29, 72 h
Summary of the method: (§1)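 Cells grown in DMEM with 10% heat-inactivated FBS, 2 mM L-glutamine, penicillin/streptomycin at 37 °C, 5% CO2, and tested Mycoplasma-negative. 1.5 × 10³ cells per well were exposed to compound over 10^-4 to 10^-9 M for 72 h at 37 °C, then read by XTT proliferation assay. Done in triplicate; IC50 is the concentration giving 50% proliferation inhibition versus untreated controls.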

SF-268 = assay: Cytotoxicity against human SF268 cells after 72 hrs by XTT assay; type: functional, cell-based; settings: SF-268, 72 h; summary of the method: as §1
MCF7 = assay: Cytotoxicity against human MCF7 cells after 72 hrs by XTT assay; type: functional, cell-based; settings: MCF7, 72 h; summary of the method: as §1
NCI-H460 = assay: Cytotoxicity against human NCI-H460 cells after 72 hrs by XTT assay; type: functional, cell-based; settings: NCI-H460, 72 h; summary of the method: as §1
Calf thymus DNA = assay: Binding affinity to calf thymus DNA assessed as change in melting temperature; type: nucleic-acid assay; settings: Bos taurus
Summary of the method: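 ct-DNA sonicated, filtered (0.45 µm) and held in sodium cacodylate buffer, I = 0.05 mol dm^-3, pH 7.0, at 7.5 × 10^-6 M base pairs. Melting was followed by absorbance at 260 nm versus temperature with increasing ligand, ligand absorbance subtracted and normalised. Tm is the transition midpoint (first-derivative maximum or tangent method). ΔTm = Tm(complex) − Tm(free DNA), averaged over ≥3 runs, error 0.5 °C.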

Tm (Calf thymus DNA) | Structure (SMILES) | IC50 (HT-29) | IC50 (SF-268) | IC50 (MCF7) | IC50 (NCI-H460)
 | CCCCNc1nnc(Cl)c2cc3ccccc3cc12 | > 100 µM | 88 µM | > 100 µM | 85.5 µM
 | CCCCCNc1nnc(NCCCCC)c2cc3ccccc3cc12 | 2.7 µM | 2.7 µM | 2.57 µM | 2.37 µM
 | CCCCNc1nnc(NCCCC)c2cc3ccccc3cc12 | 2.35 µM | 2.63 µM | 2.47 µM | 2.03 µM
 | c1ccc(CCNc2nnc(NCCc3ccccc3)c3cc4ccccc4cc23)cc1 | 2.95 µM | 2.63 µM | 2.57 µM | 1.83 µM
 | Clc1nnc(NCCCN2CCN(CCCNc3nnc(Cl)c4cc5ccccc5cc34)CC2)c2cc3ccccc3cc12 | 0.497 µM | 0.665 µM | 0.863 µM | 0.742 µM
 | NCCCN1CCN(CCCNc2nnc(Cl)c3cc4ccccc4cc23)CC1 | 10.5 µM | 12.6 µM | 9.2 µM | 8.8 µM
20.6 °C | COc1cccc2c1C(=O)c1c(O)c3c(c(O)c1C2=O)C[C@@](O)(C(=O)CO)C[C@@H]3O[C@H]1C[C@H](N)[C@H](O)[C@H](C)O1 [DOXORUBICIN] | 0.28 µM | 0.22 µM | 0.324 µM | 0.264 µM
